Data on 96 molecules can be found in PubChem BioAssay AID463104 (Sanford-Burnham Center for Chemical Genomics, 2010).

About 1,100 (0.33%) of roughly 330,000 compounds were called active. The sample holds actives, similar compounds and a random draw of the others, so the mix is not that of the screen. Values without a mark were called inactive.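 The calls were made as follows: active = versus positive control, 20 µM dose yields 30% or more activation; inactive = the rest.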

This experiment can be described thus: IRE1-XBP1 pathway stimulators – cell-based, CHO-XBP1 luciferase reporter, luminescence, uHTS, primary screen (AID 463104).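 Also: 100% = tunicamycin at 10 µg/mL and 0% = DMSO only wells.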 To be noted: IRE1-XBP1 UPR activation, at 20 µM, active compounds read high, percent of tunicamycin response, DMSO as zero. The gist of the method: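 Material – CHO cell line with stable XBP1 luciferase reporter · Buffer or medium – F12 plus 10% FBS · Compound – single point, 20 µM final compound, 1% DMSO · Schedule – 16-18 h cell attachment at 37 °C, then 6 h compound exposure · Signal – Steady-Glo luminescence read · Benchmarks – high control tunicamycin 10 µg/mL final, low control DMSO vehicle only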
(In general: In a reporter assay the amount or activity of a reporter protein is the signal.)
For the molecule `Cc1ccc(SC(CC(=O)c2ccc(C(C)(C)C)cc2)C(=O)O)cc1` (stereo unspecified), the activation is 0.27%.
Then `Cc1ccc(C)c(N2CCN(C(=O)CCCCCn3c(=S)[nH]c4ccc(N5CCOCC5)cc4c3=O)CC2)c1`, with -5.18%; and `CC(=O)Nc1ccccc1Sc1ccc2c3c(cccc13)C(=O)N(c1ccc(C)cc1)C2=O`, with 33.8% (active); and `Cc1cc(NC(=O)CSc2nc3ccccc3n2CC(C)C)no1`, with -4.54%.
To `O=C(C[C@H]1C/C=C\C[C@@H](NC(=O)OCC2c3ccccc3-c3ccccc32)C(=O)O[C@@H](c2ccccc2)CNC1=O)N[C@H](CO)Cc1ccccc1` belongs 100% (active).
Regarding `NC(=O)Nc1ccc(C(=O)OCC(=O)NC2CCCc3ccccc32)cc1` (stereo unspecified), the activation was -2.79%.
Then `CCC(C(=O)N1CCN(S(=O)(=O)c2sc(C(=O)O)c(C)c2C(=O)O)CC1)c1ccccc1` (stereo unspecified), with -0.89%; and `COc1ccccc1C(=O)NCCC(=O)NCC(c1ccco1)N1CCCCC1` (stereo unspecified), with -0.9%.
Then `CC1(C)Cc2ccccc2-c2nc(CN3CCOCC3)[nH]c(=O)c21`, with 2.37%; and `Cc1ccc(S/C(=N\S(=O)(=O)c2ccc(Cl)cc2)c2ccccc2)cc1`, with 43.5% (active).
Consider `CC(C)=CCCC1(C)C=Cc2c(ccc3c2[nH]c2cc(O)c(C)cc23)O1` (stereo unspecified), for which the activation is 46.1% (active).
Then `CC(=O)OCCN(CCCn1c(-c2ccncc2)nc2ccccc21)c1nc(-c2ccc(C)cc2)cs1`, with -1.12%; and `COC(=O)c1c(NC(=O)COc2ccc(Cl)cc2Cl)sc2c1CC(C)(C)NC2(C)C`, with 74.2% (active); and `Cc1ccc2nnn(Cc3cccc(C(C)(C)C)c3O)c2c1`, with -2.21%.
Then `O=C(COC(=O)c1ccccn1)Nc1cccc2ccccc12`, with -3.78%; and `CCOC1CCCCC1NS(=O)(=O)c1ccc(Cl)cc1` (stereo unspecified), with -1.12%; and `CNc1nc(Nc2ccc(C)c(Cl)c2)nc(N)c1[N+](=O)[O-]`, with 10.8%.
Then `CC1CCCCC1NC(=O)CN1CCC(O)(c2ccc3c(c2)OCO3)CC1` (stereo unspecified), with -2.34%.
In the case of `Cc1cc(C)c(C#N)c(SCC(=O)Nc2ccccc2)n1`, the activation was -0.84%.
Then `COCCNC(=O)c1ccc2c(c1)ncn2-c1ccc(C)c(Cl)c1`, with -1.46%; and `O=C(NCc1ccccc1Cl)NC(=O)c1csc([N+](=O)[O-])c1`, with -1.89%.
To `Cc1ccc(CC2S/C(=C(/C#N)C(=O)N3CCOCC3)N(c3ccccc3)C2=O)cc1` (stereo unspecified) belongs -1.89%; to `N#Cc1c(N)nc2c3c(sc(=N)c2c1N)NC(=O)CC3c1ccccc1Cl` (stereo unspecified), 31.5% (active); to `Cc1ccc(N2C(=O)CC(Nc3cccc4ccccc34)C2=O)cc1` (stereo unspecified), -0.83%.
Then `CCCN1CCn2c3c(c4cc(Br)ccc42)CCCC31` (stereo unspecified), with -0.93%; and `Cc1ccc(NC(=O)c2cccs2)cc1S(=O)(=O)N(C)C`, with 1.24%; and `CCOC(=O)/C=C/CN(C(=O)OC(C)(C)C)S(=O)(=O)N1CC=CC1`, with -0.55%.
With `CCOC(=O)/C=C/c1ccc(C(F)(F)F)cc1S(=O)(=O)NC(C)(C)C`, the activation was 3.87%.
To `CSc1nc(-c2ccccc2)nc(C(Cl)Cl)n1` belongs 31.3% (active).
Then `Cc1ccc(CSCCNC(=O)CN(c2ccc(F)cc2)S(C)(=O)=O)cc1`, with -2.57%; and `COc1ccc(C2=NN(C(=O)c3ccccc3C(=O)O)C(c3ccccc3O)C2)cc1` (stereo unspecified), with -1.79%; and `O=C1CSC2=NCN(c3ccccc3)CN12`, with 1.38%.
To `COc1ccc(CNC(=O)CCC(=O)Nc2nnc(C(C)C)s2)cc1` belongs 2.87%.
For `COc1cc(OC)c(C(=O)OC(C)C(=O)Nc2cc(C(F)(F)F)ccc2Cl)cc1OC` (stereo unspecified), the activation was 1.27%.
To `CC(=O)Nc1ccc(Nc2nc3c(S(=O)(=O)c4ccc(C)c(C)c4)nnn3c3ccccc23)cc1` belongs 3.91%.
To `CCOC(=O)N1CCN(C(=O)c2nn(-c3ccc(C)cc3)c(=O)c3c2c2ccccc2n3C)CC1` belongs 34.3% (active); to `CCN1N=C(c2ccccc2)CCC1=O`, 0.24%; to `c1ccc(-c2csc(N3CCc4ccccc4C3)n2)cc1`, 2.31%.
Turning to `COc1ccc(-c2nc3ccccc3n2CCC(C)C)cc1OC`, the activation is -2.77%.
To `Clc1ccc(CSc2nnc([C@@H]3CCCN3)o2)cc1` belongs 0.7%; to `Oc1cccc2ccc(/C=C/c3ccc(Br)s3)nc12`, 54.5% (active); to `Cc1ccc(-n2ncc3c2CC(C)(C)CC3NC(=O)CCc2cnn(C)c2)cc1` (stereo unspecified), -4.76%.
Then `CC(C)(C)OC(=O)C[C@@H]1C/C=C\C[C@@H](CC(=O)N[C@H](CO)Cc2ccccc2)C(=O)NC[C@@H](c2ccccc2)OC1=O`, with -1.85%.
As for `COc1ccc(C2CC(=O)Nc3sc(=N)c4c(N)c(C#N)c(N)nc4c32)cc1OC` (stereo unspecified), the activation is 2.45%.
To `COC(=O)Cc1csc(/N=C/c2c(O)n(-c3cccc(C(F)(F)F)c3)c(=O)c3ccccc23)n1` belongs 46.3% (active).
Then `COc1ccc(NC(=O)c2nc(-n3nc(C)cc3C)ccc2Cl)cc1Cl`, with -2.77%.
To `CCOc1ccc(NS(=O)(=O)c2ccc(C(=O)NCC(c3ccccc3OC)N3CCCC3)cc2)cc1` (stereo unspecified) belongs -3.45%; to `CC(C)Oc1ccc(S(=O)(=O)N2CCOCC2)cc1NC(=O)C1CSC2(C)CCC(=O)N12` (stereo unspecified), -2.58%.
Regarding `CN(C)CCCN(C(=O)c1ccc(S(=O)(=O)N2CCCCCC2)cc1)c1nc2ccc(Br)cc2s1`, the activation was 46.6% (active).
Then `C=CC[C@@H](CC(=O)N[C@@H](CO)Cc1ccccc1)C(=O)N[C@H](COC(=O)[C@H](CC=C)CC(=O)OC(C)(C)C)Cc1ccccc1`, with 32.4% (active); and `OCCC1CN(Cc2ccccc2-c2ccco2)CCN1Cc1ccsc1` (stereo unspecified), with -1.57%; and `Nc1nc(Nc2ccccc2F)nc(NC2CCCCC2)c1[N+](=O)[O-]`, with 11.1%.
On to `COc1ccccc1N=C(C)C1=C(O)COC1=O`, for which the activation was 0.65%.
To `CN(C)C(=O)CCc1ccc2c3c([nH]c2c1)[C@]1(CCc2ccccc2)[C@@H](C(=O)N2CCCCC2)C[C@H](CC(=O)NCCC2=CCCCC2)C(=O)N1CC3` belongs 37.8% (active); to `CCOC(=O)COn1c(=O)c(-c2ccc(OCC)cc2)[n+]([O-])c2ccccc21`, 0.06%; to `CCn1c2ccccc2c2cc(NC(=S)N3CCOCC3)ccc21`, -1.32%.
Turning to `COc1ccc(S(=O)(=O)N(CC(=O)N/N=C/c2ccccc2C(=O)O)c2ccccc2OC)cc1`, the activation is -1.28%.
Consider `OCCNc1nc(Nc2ccc(Cl)c(Cl)c2)nc2ccccc12`, for which the activation is 46.6% (active).
To `Cc1ccc(OCC(=O)Nc2ccc3oc(=O)ccc3c2)cc1C` belongs -0.41%; to `COc1ccc(NC(=O)CN(C)C(=O)/C=C/c2cn(Cc3ccccc3)nc2-c2cccnc2)cc1`, -0.51%; to `O=c1c(Cl)c(NCc2ccc(F)cc2Cl)cnn1C12CC3CC(CC(C3)C1)C2`, -1.62%.
Then `O=c1c2ccccc2nc2n1C(CSCc1cccc(C(F)(F)F)c1)CS2` (stereo unspecified), with -4.03%; and `N#CC(=C1SC=CS1)c1nc(-c2ccccc2)cs1`, with 30.8% (active).
For `CCC1CCC/C1=N\NC(=O)c1ccc(Cl)cc1` (stereo unspecified), the activation was 2.16%.
To `N#CCC(=O)N/N=C/c1cn(Cc2ccc3ccccc3c2)c2ccccc12` belongs 77.3% (active).
For the molecule `COc1ccc(NC(=O)/C(C#N)=C\c2cc(OC)c(OCc3ccc(C(=O)O)cc3)cc2Br)cc1`, the activation was -2.72%.
Take `Cc1ccc(OCC(=O)Nc2ccc(NC(=O)c3cccs3)cc2)c(C)c1`: the activation is 10.1%.
Then `Cc1ccc(-n2c(O)c(C=Nc3ccc(S(=O)(=O)Nc4ncccn4)cc3)c3ccccc3c2=O)cc1C`, with -1.86%; and `CCCC(=O)Nc1ccc(C(=O)N/N=C/c2ccc[nH]2)cc1`, with -1.43%.
On to `CCSc1nnc(-c2cc3c(s2)-c2ccccc2CC3)o1`, for which the activation was 3.74%.
Then `Nc1nc(NCC2CCCO2)nc(Nc2ccccc2F)c1[N+](=O)[O-]` (stereo unspecified), with 1.61%.
With `CN1C(=O)/C(=C/c2ccc(C(=O)NC3CCCC3)cc2)Oc2ccccc21`, the activation was 33.7% (active).
To `CCCCCCCCCCOC(=O)Cn1c(COc2cccc(OC)c2)[n+](C)c2ccccc21` belongs 20.9%.
Then `Cc1cc2c(C)nc(N/N=C/c3ccccc3)nc2o1`, with 4.19%; and `Cc1ccc(C)c(NC(=O)CN(C)C(=O)c2ccc3ncsc3c2)c1`, with -1.06%; and `Cc1ccc(Cc2cnc(NC(=O)/C(C#N)=C/c3ccc(-c4cccc([N+](=O)[O-])c4)o3)s2)cc1`, with 131% (active).
As for `CCN1C(=NCCc2cccnc2)N[C@@H](c2ccccc2)[C@H](C(=O)OC)[C@H]1C`, the activation is 0.09%.
Then `CC1(C)C=C2[C@H]3CC[C@@H]4[C@@]5(C)CCC(=O)C(C)(C)[C@@H]5CC[C@@]4(C)[C@]3(C)CC[C@@]2(C(=O)O)CC1`, with 2.72%; and `COCCNC(=S)c1ccc(OC)cc1`, with -1.99%.
In the case of `CC(C)(C)c1cc(P(=O)(c2ccccc2)c2ccccc2)ccc1O`, the activation was -1.41%.
`CN(c1ccccc1)S(=O)(=O)c1cccc(NC(=O)Cc2ccc(Cl)cc2)c1`: the activation was -1.79%.
Then `CCOc1ccccc1C(=O)NC1CC2CCCC(C1)N2Cc1ccccc1` (stereo unspecified), with 2.18%; and `Nc1c(NCCc2ccccc2)c2ccccc2oc1=O`, with -1.1%; and `COc1ccc(-c2c(NC(=O)c3ccco3)oc3ccc(Cl)cc3c2=O)cc1`, with -2.76%.
To `O=C(NCCCN1CCCCC1)c1ccc2c(c1)NC(=O)C(N1CCOCC1)S2` (stereo unspecified) belongs -1.68%.
Then `Cc1csc(NC(=O)C2CCCN2C(=O)OCC(C)C)n1` (stereo unspecified), with -2.24%; and `COc1ccc(C(=O)COC(=O)CNC(=O)c2cccs2)cc1Br`, with 0.35%; and `COC(=O)c1sccc1NC(=O)COc1ccc(Cl)cc1`, with -0.33%.
Consider `CCN(CC)C(=O)CSC1c2ccccc2C(=O)N1c1ccccc1` (stereo unspecified), for which the activation is 0.81%.
As to `COc1ccc(-c2cc(=O)oc3cc(OCC(=O)N(C)C4CCS(=O)(=O)C4)ccc23)cc1` (stereo unspecified), the activation is -1.57%.
Then `COc1ccc(C(=O)N2CCN(c3ncccn3)CC2)cc1S(=O)(=O)N1CCOCC1`, with 1.37%; and `CN(C)C(=O)CCc1ccc2c3c([nH]c2c1)[C@]1(C)[C@@H](C(=O)N2CCCCC2)C[C@H](CC(=O)NCCC2=CCCCC2)C(=O)N1CC3`, with -0.99%; and `C=CC[C@@H](CC(=O)N[C@@H](CO)Cc1ccccc1)C(=O)NCCOC(=O)[C@@H](CC=C)CC(=O)OC(C)(C)C`, with -2.2%.
In the case of `CCCc1nc2ccccc2c(=O)n1/N=C/c1ccc(O)c(O)c1`, the activation was 40.8% (active).
Then `CCOC(=O)N1CCN(CC(=O)n2c(C)c(C)c3ccccc32)CC1`, with 1.59%; and `Cc1cccc(OCCCC(=O)Nc2ccc(S(=O)(=O)N3CCCC3)cc2)c1`, with -0.19%.
